Among the data in ChEMBL document CHEMBL3872285, “Discovery of a Potent, Selective, and Orally Available PI3Kδ Inhibitor for the Treatment of Inflammatory Diseases” (ACS Med Chem Lett, 2017) are metabolised and IC50 values, retold here.

What is called IC50 is the point on the concentration scale where inhibition reaches its midpoint.

A short description of series [1]: Drug metabolism in human liver microsomes assessed as disappearance of parent compound at 5 uM after 30 mins in presence of NADPH by UPLC-MS/MS analysis.
Series [2] in a line: Drug metabolism in rat liver microsomes assessed as disappearance of parent compound at 5 uM after 30 mins in presence of NADPH by UPLC-MS/MS analysis.
Series [3] addresses T1, Phosphatidylinositol 4,5-bisphosphate 3-kinase catalytic subunit delta isoform (Homo sapiens, UniProt O00329).
T1 sequence (O00329 whole entry): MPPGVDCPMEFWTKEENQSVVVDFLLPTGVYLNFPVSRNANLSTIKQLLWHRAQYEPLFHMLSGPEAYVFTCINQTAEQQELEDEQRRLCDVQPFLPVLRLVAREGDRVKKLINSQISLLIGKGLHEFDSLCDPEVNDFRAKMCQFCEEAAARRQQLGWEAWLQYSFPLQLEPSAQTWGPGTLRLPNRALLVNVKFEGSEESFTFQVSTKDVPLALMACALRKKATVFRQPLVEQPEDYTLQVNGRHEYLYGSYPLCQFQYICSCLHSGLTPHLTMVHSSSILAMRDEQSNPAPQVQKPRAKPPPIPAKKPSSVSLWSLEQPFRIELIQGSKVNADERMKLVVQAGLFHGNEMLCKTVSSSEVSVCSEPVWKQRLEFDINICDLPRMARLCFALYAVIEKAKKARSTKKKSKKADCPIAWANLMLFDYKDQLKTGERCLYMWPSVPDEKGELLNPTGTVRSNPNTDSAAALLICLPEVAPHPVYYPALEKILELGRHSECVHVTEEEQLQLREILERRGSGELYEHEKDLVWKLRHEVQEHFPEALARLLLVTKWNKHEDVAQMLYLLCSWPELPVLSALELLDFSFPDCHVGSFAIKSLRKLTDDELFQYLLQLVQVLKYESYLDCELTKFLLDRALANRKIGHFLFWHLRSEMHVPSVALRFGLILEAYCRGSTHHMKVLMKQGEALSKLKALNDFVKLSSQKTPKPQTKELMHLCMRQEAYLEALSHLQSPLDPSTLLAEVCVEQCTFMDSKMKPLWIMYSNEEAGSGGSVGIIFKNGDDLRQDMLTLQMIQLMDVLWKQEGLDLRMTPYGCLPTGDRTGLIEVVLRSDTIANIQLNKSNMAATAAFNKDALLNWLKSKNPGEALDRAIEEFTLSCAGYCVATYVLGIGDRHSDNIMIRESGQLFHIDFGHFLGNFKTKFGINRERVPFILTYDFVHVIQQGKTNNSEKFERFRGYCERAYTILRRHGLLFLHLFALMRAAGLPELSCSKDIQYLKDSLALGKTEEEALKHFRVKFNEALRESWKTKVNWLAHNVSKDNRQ
Nature of the series: Inhibition of PI3Kdelta in human THP1 cells assessed as reduction in MCSF-stimulated akt phosphorylation at Thr308 preincubated for 30 mins followed by MCSF stimulation for 3 mins by ELISA. Format: cell-based, THP-1. The procedure, abridged: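 THP-1 cells exposed to compound for 30 min, then stimulated with MCSF at EC80 for 3 min; lysates assayed by ELISA for pAkt (Thr308).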

Series [4] concerns the target PI3-kinase p110-delta/p85-alpha (Homo sapiens, UniProt O00329). Nature of the series: Inhibition of full length recombinant human N-terminal His6-tagged PI3K p110delta/human p85alpha expressed in baculovirus infected sf21 cells using PIP2 as substrate preincubated for 30 mins followed by substrate addition by HTRF assay. On the technique in general: TR-FRET usually uses a lanthanide donor and a delayed reading to cut background.

Each structure is given as a SMILES string.

Chain of PI3-kinase p110-delta/p85-alpha (P27986 whole entry, one chain of several): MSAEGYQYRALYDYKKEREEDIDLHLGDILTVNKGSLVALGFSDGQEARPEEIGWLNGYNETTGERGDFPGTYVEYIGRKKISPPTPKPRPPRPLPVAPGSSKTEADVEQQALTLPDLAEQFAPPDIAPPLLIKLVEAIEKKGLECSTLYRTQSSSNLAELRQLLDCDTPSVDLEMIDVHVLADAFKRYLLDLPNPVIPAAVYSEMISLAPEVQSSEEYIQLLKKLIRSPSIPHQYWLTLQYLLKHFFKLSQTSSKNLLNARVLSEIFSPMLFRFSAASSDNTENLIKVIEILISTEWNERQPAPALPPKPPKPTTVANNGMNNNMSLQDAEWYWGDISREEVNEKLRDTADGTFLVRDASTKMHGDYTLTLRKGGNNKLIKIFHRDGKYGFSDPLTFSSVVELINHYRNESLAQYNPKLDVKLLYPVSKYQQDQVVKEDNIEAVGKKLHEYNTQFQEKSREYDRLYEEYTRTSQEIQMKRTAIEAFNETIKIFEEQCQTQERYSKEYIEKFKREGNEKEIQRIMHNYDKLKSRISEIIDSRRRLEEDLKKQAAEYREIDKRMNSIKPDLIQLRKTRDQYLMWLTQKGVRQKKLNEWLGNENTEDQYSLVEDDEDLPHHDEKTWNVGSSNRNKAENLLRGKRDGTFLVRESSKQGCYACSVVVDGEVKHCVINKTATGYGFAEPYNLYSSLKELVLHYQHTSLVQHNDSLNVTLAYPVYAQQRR

With `C[C@H](Nc1ncnc2[nH]cnc12)c1nn2cccc2c(=O)n1-c1ccccc1`, the values for the metabolised at 0.5 h, 5 µM in series [1] and in series [2] were 30% and 18%, respectively. Further, the figures for the IC50 in series [3] and in series [4] were 7 nM and 10 nM, respectively.

Turning to `N#Cc1c(N)ncnc1NC1(c2nn3cccc3c(=O)n2-c2ccccc2)CC1`, the 50% inhibitory concentration (IC50) in series [4] stood at 3400 nM.

With `N#Cc1c(N)ncnc1N1CCC[C@H]1c1nn2cccc2c(=O)n1-c1ccccc1`, the figures for the metabolised at 0.5 h, 5 µM in series [1] and in series [2] were 48% and 46%, respectively. Moreover, the concentration for half-maximal inhibition (IC50) in series [3] was determined as 6.6 nM; in series [4], 4.6 nM.

Take `C[C@H](Nc1ncnc(N)c1F)c1nn2cccc2c(=O)n1-c1ccccc1`: the values for the half-maximal inhibitory concentration (IC50) in series [3] and in series [4] were 210 nM and 73 nM, respectively.

Regarding `C[C@H](Nc1nc(N)nc(N)n1)c1nn2cccc2c(=O)n1-c1ccccc1`, the metabolised at 0.5 h, 5 µM in series [1] was 33%; in series [2], 25%. In addition, the IC50 came to 76 nM in series [3] and 91 nM in series [4].

For `C[C@H](Nc1ncnc(N)c1C(F)(F)F)c1nn2cccc2c(=O)n1-c1ccccc1`, the metabolised at 0.5 h, 5 µM in series [1] was 43%; in series [2], 51%. The half-maximal inhibitory concentration (IC50) in series [4] was determined as 12 nM.

As for `Cc1ccn2nc(C(C)n3cnc4c(N)ncnc43)n(-c3ccccc3)c(=O)c12` (stereo not drawn), in series [4], the 50% inhibitory concentration (IC50) came to 75 nM.

`C[C@H](Nc1ncnc2[nH]ccc12)c1nn2cccc2c(=O)n1-c1ccccc1`: the metabolised at 0.5 h, 5 µM in series [1] came out at 49%; in series [2], 44%. Further, the values for the IC50 in series [3] and in series [4] were 150 nM and 52 nM, respectively.

Consider `C[C@H](Nc1nc(N)nc2[nH]cnc12)c1nn2cccc2c(=O)n1-c1ccccc1`, for which the metabolised at 0.5 h, 5 µM in series [1] worked out at 26%; in series [2], 30%. The half-inhibitory concentration (IC50) in series [3] worked out at 6.5 nM; in series [4], 3.1 nM.

Turning to `C[C@H](Nc1ncnc(N)c1C#N)c1nn2c(C(F)(F)F)ccc2c(=O)n1-c1ccccc1`, the IC50 came out at 380 nM in series [3] and 71 nM in series [4].

For `C[C@H](Nc1cc(N)ncn1)c1nn2cccc2c(=O)n1-c1ccccc1`, the IC50 in series [4] was determined as 1200 nM.

In the case of `N#Cc1c(N)ncnc1N1CC(F)(F)C[C@H]1c1nn2cccc2c(=O)n1-c1ccccc1`, the metabolised at 0.5 h, 5 µM was determined as 35% in series [1] and 30% in series [2]. Moreover, the concentration for half-maximal inhibition (IC50) in series [3] came to 370 nM; in series [4], 31 nM.

On to `CC[C@H](Nc1ncnc2[nH]cnc12)c1nn2cccc2c(=O)n1-c1ccccc1`, for which the metabolised at 0.5 h, 5 µM in series [1] turned out to be 49%; in series [2], 38%. Also, the IC50 in series [4] is 25 nM.

Consider `Cc1ccc2c(=O)n(-c3ccccc3)c([C@H](C)Nc3ncnc(N)c3C#N)nn12`, for which the metabolised at 0.5 h, 5 µM in series [1] was 82%; in series [2], 54%. The figures for the IC50 in series [3] and in series [4] were 11 nM and 8.8 nM, respectively.

Consider `C[C@H](Nc1ncnc(N)c1C#N)c1nn2ccnc2c(=O)n1-c1ccccc1`, for which the metabolised at 0.5 h, 5 µM came out at 23% in series [1] and 14% in series [2]. The half-inhibitory concentration (IC50) in series [3] was 210 nM; in series [4], 57 nM.

Consider `C[C@H](Nc1ncnc2[nH]cc(F)c12)c1nn2cccc2c(=O)n1-c1ccccc1`, for which the metabolised at 0.5 h, 5 µM turned out to be 58% in series [1] and 48% in series [2]. The 50% inhibitory concentration (IC50) in series [3] was found to be 47 nM; in series [4] it was 9 nM.

For `CC[C@@H](Nc1ncnc2[nH]cnc12)c1nn2cccc2c(=O)n1-c1ccccc1`, the metabolised at 0.5 h, 5 µM was 30% in series [1] and 32% in series [2]. The IC50 in series [4] amounted to 1800 nM.

As to `C[C@H](Nc1ccnc2ccnn12)c1nn2cccc2c(=O)n1-c1ccccc1`, the metabolised at 0.5 h, 5 µM in series [1] stood at 86%; in series [2], 100%. The IC50 in series [4] was 60 nM.

Regarding `N#Cc1c(N)ncnc1NC(CC(F)(F)F)c1nn2cccc2c(=O)n1-c1ccccc1` (stereo not drawn), the figures for the IC50 in series [3] and in series [4] were 1600 nM and 610 nM, respectively.

On to `Cc1ccccc1-n1c(Cn2cnc3c(N)ncnc32)nn2ccc(C)c2c1=O`, for which the IC50 in series [4] stood at 110 nM.
